Measurements from ChEMBL document CHEMBL3751733, “Synergistic Antifungal Meroterpenes and Dioxolanone Derivatives from the Endophytic Fungus Guignardia sp” (J Nat Prod, 2015).
In brackets after ≈: the same amount, converted by molar mass.

Columns and labels:
[1] = tested on: U2OS; assay: Cytotoxicity against human U2OS cells by MTT assay; type: cell-based
Procedure, shortened: (§1)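 MTT assay with cisplatin as positive control.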

[2] = tested on: MCF7; assay: Cytotoxicity against human MCF7 cells by MTT assay; type: cell-based; procedure, shortened: as §1
[3] = tested on: HepG2; assay: Cytotoxicity against human HepG2 cells by MTT assay; type: cell-based; procedure, shortened: as §1
[4] = tested on: Candida albicans; assay: Antibiofilm activity against Candida albicans ATCC 24433 after 24 hrs by XTT-based colorimetric assay; type: functional; details: ATCC 24433, 24 h
Procedure, shortened: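 XTT assay: YPD overnight culture, PBS-washed, 1.0 × 10^6 cfu/mL in RPMI-1640/MOPS; biofilms formed at 37 °C for 24 h, washed, then treated 24 h at 37 °C; 0.5 mg/mL XTT for 2 h, read at 490 nm. MIC = lowest concentration giving ≥80% reduction in XTT signal.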

[5] = tested on: Pseudomonas aeruginosa; assay: Antibacterial activity against Pseudomonas aeruginosa ATCC 9027 by broth microdilution method; type: functional
Procedure, shortened: (§2)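 Broth microdilution in 96-well plates; MIC read by comparing OD with the growth control; amoxicillin and streptomycin as positive controls.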

[6] = tested on: Bacillus subtilis; assay: Antibacterial activity against Bacillus subtilis ATCC 6633 by broth microdilution method; type: functional; procedure, shortened: as §2
[7] = tested on: Escherichia coli; assay: Antibacterial activity against Escherichia coli ATCC 25922 by broth microdilution method; type: functional; procedure, shortened: as §2
[8] = tested on: Staphylococcus aureus; assay: Antibacterial activity against Staphylococcus aureus ATCC 25923 by broth microdilution method; type: functional; procedure, shortened: as §2
[9] = tested on: Candida albicans; assay: Synergistic antibiofilm activity against Candida albicans ATCC 24433 assessed as fractional inhibition concentration ratio after 24 hrs in presence of fluconazole by checkerboard assay; type: functional
Procedure, shortened: (§3)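 Preformed biofilms (1.0 × 10^6 cfu/mL in RPMI-1640/MOPS, 37 °C, 24 h) treated 24 h at 37 °C in a checkerboard: compounds 160 to 5 μg/mL, fluconazole 500 to 8 μg/mL. Read by 0.5 mg/mL XTT for 2 h at 490 nm, ≥80% reduction as endpoint; FICI calculated.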

[10] = tested on: Candida albicans; assay: Synergistic antibiofilm activity against Candida albicans ATCC 24433 assessed as fractional inhibition concentration index after 24 hrs in presence of fluconazole checkerboard assay; type: functional; procedure, shortened: as §3
[11] = tested on: Candida albicans; assay: Antibiofilm activity against Candida albicans ATCC 24433 after 24 hrs in presence of fluconazole by XTT-based colorimetric assay; type: functional; details: ATCC 24433, 24 h; procedure, shortened: as §3
[12] = tested on: Candida albicans; assay: Antifungal activity against Candida albicans ATCC 24433 assessed as synergistic growth inhibition after 24 hrs in presence of fluconazole by broth microdilution assay; type: functional; details: ATCC 24433, 24 h
Procedure, shortened: (§4)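 Checkerboard in RPMI-1640/MOPS, inoculum 1.0 × 10^4 cfu/mL, 35 °C, 24 h, OD 595 nm. Compound 25 to 0.8 μg/mL against fluconazole 4.0 to 0.0078 μg/mL. MIC = concentrations giving ≥80% growth reduction. FICI ≤ 0.5 counts as synergy; values compared at fluconazole 0.031 μg/mL.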

[13] = tested on: Candida albicans; assay: Antifungal activity against Candida albicans ATCC 24433 assessed as fractional inhibition concentration ratio in presence of fluconazole by checkerboard assay; type: functional; procedure, shortened: as §4
[14] = tested on: Candida albicans; assay: Antifungal activity against Candida albicans ATCC 24433 assessed as fractional inhibition concentration index in presence of fluconazole by checkerboard assay; type: functional; procedure, shortened: as §4
[15] = tested on: Candida albicans; assay: Antifungal activity against Candida albicans ATCC 24433 assessed as growth inhibition after 24 hrs by broth microdilution assay; type: functional; details: ATCC 24433, 24 h
Procedure, shortened: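 Broth microdilution: 24-h colonies suspended in 0.85% saline, diluted in RPMI-1640 with MOPS to 1.0 × 10^4 cfu/mL final, mixed 1:1 with sample; 35 °C, 24 h; OD 595 nm. MIC = lowest concentration giving 80% growth reduction. Fluconazole positive control; SD from three independent experiments.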

[16] = tested on: Candida albicans; assay: Potentiation of antifungal activity of fluconazole against Candida albicans ATCC 24433 by checkerboard assay; type: functional; procedure, shortened: as §4

SMILES | Activity [1] | Activity [2] | Activity [3] | MIC80 [4] [µg/mL] | MIC [5] [µg/mL] | MIC [6] [µg/mL] | MIC [7] [µg/mL] | MIC [8] [µg/mL] | Ratio [9] | fractional inhibitory concentration index (FICI) [10] | MIC80 [11] [µg/mL] | MIC80 [12] [µg/mL] | Ratio [13] | fractional inhibitory concentration index (FICI) [14] | MIC80 [15] [µg/mL] | fold change (FC) [16] | MIC [12] [µg/mL]
C=C(C)[C@@H]1CC[C@@]2(C)OC3=C(C[C@@H]12)C(=O)[C@@H]1C[C@@]3(O)CO1 | Non-toxic | Non-toxic | Non-toxic | > 200 |  |  |  |  |  |  |  |  |  |  |  |  | 
C=C(C)[C@@H]1CC[C@@]2(C)OC3=C(C[C@@H]12)C(=O)[C@](O)(CO)C[C@@H]3O | Non-toxic | Non-toxic | Non-toxic | > 200 | > 100 | 89.3 (≈ 290 µM) | > 100 | > 100 |  |  |  |  |  |  |  |  | 
CC1(C)S[C@@H]2[C@H](NC(=O)[C@H](N)c3ccc(O)cc3)C(=O)N2[C@H]1C(=O)O [AMOXICILLIN] |  |  |  |  |  | 1 (≈ 2.74 µM) |  | 0.8 (≈ 2.19 µM) |  |  |  |  |  |  |  |  | 
C=C(C)[C@@H]1C[C@H](O)[C@@]2(C)OC3=C(C[C@@H]12)C(=O)[C@](O)(CO)C[C@@H]3O | Non-toxic | Non-toxic | Non-toxic | > 200 |  |  |  |  | <0.4 | <0.46 | 80 |  |  |  |  |  | 
CC(C)[C@@]1(C(=O)O)OC(=O)/C(=C/c2ccccc2)O1 | Non-toxic | Non-toxic | Non-toxic | > 200 |  |  |  |  | <0.1 | <0.16 | 20 | 6.3 | 0.07 | 0.19 | 87.5 (≈ 334 µM) |  | 
C=C(C)[C@@H]1C[C@H](O)[C@@]2(C)OC3=C(C[C@@H]12)C(=O)[C@]1(O)CO[C@H]3C1 | Non-toxic | Non-toxic | Non-toxic | > 200 |  |  |  |  | <0.4 | <0.46 | 80 |  |  |  |  |  | 
CC(C)(O)[C@@H]1CC[C@@]2(C)OC3=C(C[C@@H]12)C(=O)[C@]1(O)CO[C@H]3C1 | Non-toxic | Non-toxic | Non-toxic | > 200 | 52.1 (≈ 169 µM) | 67.7 (≈ 220 µM) | 35.9 (≈ 116 µM) | > 100 | <0.4 | <0.46 | 80 | 6.3 |  | 0.32 | 15.5 (≈ 50.3 µM) |  | 
COC(=O)[C@]1(C(C)C)OC(=O)/C(=C\c2ccc(O)cc2)O1 | Non-toxic | Non-toxic | Non-toxic | > 200 |  |  |  |  |  |  |  |  |  |  |  |  | 
Oc1cccc2c1[C@H](O)[C@@H]1O[C@@H]1C21Oc2cccc3cccc(c23)O1 | Non-toxic | Non-toxic | Non-toxic | 145 (≈ 434 µM) | 45.5 (≈ 136 µM) | 59.5 (≈ 178 µM) | > 100 | 37.7 (≈ 113 µM) | 0.28 | <0.34 | 40 | 6.3 | 0.26 | 0.38 | 24.3 (≈ 72.7 µM) |  | 
CN[C@@H]1[C@H](O[C@H]2[C@H](O[C@H]3[C@H](O)[C@@H](O)[C@H](N=C(N)N)[C@@H](O)[C@@H]3N=C(N)N)O[C@@H](C)[C@]2(O)C=O)O[C@@H](CO)[C@H](O)[C@H]1O [STREPTOMYCIN] |  |  |  |  | 1.7 (≈ 2.92 µM) |  | 2.4 (≈ 4.13 µM) |  |  |  |  |  |  |  |  |  | 
CC(C)[C@H]1OC(=O)[C@H](Cc2ccccc2)N(C)C(=O)[C@@H](C(C)C)OC(=O)[C@H](Cc2ccccc2)N(C)C(=O)[C@@H](C(C)C)OC(=O)[C@H](Cc2ccccc2)N(C)C1=O |  |  |  | > 200 |  |  |  |  | <0.25 | <0.31 | 40 |  | <0.013 | <0.13 | > 100 | >16 | 1.3
C=C(C)[C@@H]1CC[C@@]2(C)OC3=C(C[C@@H]12)C(=O)[C@@H](OC)C[C@@H]3O | Non-toxic | Non-toxic | Non-toxic | > 200 |  |  |  |  |  |  |  |  |  |  |  |  | 
C=C(CO)[C@@H]1CC[C@@]2(C)OC3=C(C[C@@H]12)C(=O)[C@]1(O)CO[C@H]3C1 | Non-toxic | Non-toxic | Non-toxic | > 200 |  |  |  |  |  |  |  |  |  |  |  |  | 
C=C(C)[C@@H]1CC[C@@]2(C)OC3=C(C[C@@H]12)C(=O)[C@]1(O)CO[C@H]3C1 | Non-toxic | Non-toxic | Non-toxic | > 200 | 25.5 (≈ 87.8 µM) | > 100 | > 100 | > 100 |  |  |  |  |  |  |  |  | 
C=C(COC(C)=O)[C@@H]1CC[C@@]2(C)OC3=C(C[C@@H]12)C(=O)[C@]1(O)CO[C@H]3C1 | Non-toxic | Non-toxic | Non-toxic | > 200 |  |  |  |  |  |  |  |  |  |  |  |  | 
C=C(C)[C@@H]1CC[C@@]2(C)OC3=C(C[C@@H]12)C(=O)[C@H](O)C[C@@H]3O | Non-toxic | Non-toxic | Non-toxic | > 200 |  |  |  |  |  |  |  |  |  |  |  |  | 
C[C@](O)(CO)[C@@H]1CC[C@@]2(C)OC3=C(C[C@@H]12)C(=O)[C@]1(O)CO[C@H]3C1 | Non-toxic | Non-toxic | Non-toxic | > 200 |  |  |  |  | <0.4 | <0.46 | 80 | 25 | <0.25 | <0.38 | > 100 |  | 
C=C(C)[C@@H]1CC[C@@]2(C)OC3=C(C[C@@H]12)C(=O)[C@H](OC)C[C@@H]3O | Non-toxic | Non-toxic | Non-toxic | > 200 | > 100 | 37.3 (≈ 128 µM) | > 100 | > 100 |  |  |  |  |  |  |  |  | 
